# ChEMBL document CHEMBL1130008, “Structure-based design of a potent, selective, and irreversible inhibitor of the catalytic domain of the erbB receptor subfamily of protein tyrosine kinases” (J Med Chem, 1997)
# How the values were obtained:
# [1] = Affinity for mouse cyclic-AMP dependent Ser/Thr Kinase
# [2] = molecular target: Fibroblast growth factor receptor (Homo sapiens) (UniProt P22607+P11362+P22455+P21802); experiment: Inhibition of human fibroblast growth factor receptor (FGF) at 50 uM (no effect); type: protein assay
# [3] = molecular target: Insulin receptor (Homo sapiens) (UniProt P06213); experiment: Inhibition of human insulin receptor tyrosine kinase at 50 uM (no effect)
# [4] = molecular target: T1, Epidermal growth factor receptor (Homo sapiens, UniProt P00533); experiment: Inhibition of human erbB-1 receptor tyrosine kinase activity at 5 uM
# Summary of the method: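 A431-derived full-length erbB-1 was preincubated with 5 µM nucleoside without ATP, then assayed with 10 µM [32P]ATP and poly(Glu,Tyr) at 25 °C for 10 min; a TCA-precipitate count gave the read-out. Reversibility was tested by treating with 1 mM dithiothreitol.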
# [5] = molecular target: T1, Epidermal growth factor receptor; experiment: (§1) Rate constant for inactivation of erbB-1 receptor of A431 human epidermoid carcinoma cells; type: cell-based; conditions: A-431
# Summary of the method: (§2)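 A431 full-length erbB-1 preincubated with 0.1–25 µM nucleoside in kinase buffer lacking ATP for 1, 5, 15 or 30 min. 10 µM [32P]ATP then started a 10 min, 25 °C poly(Glu,Tyr) phosphorylation. Activity as % of control on semilog plots gave pseudo-first-order constants, fitted hyperbolically against concentration. Run in duplicate.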
# [6] = molecular target: T1, Epidermal growth factor receptor; experiment: Second order rate constant for inactivation of erbB-1 receptor of A431 human epidermoid carcinoma cells; type: cell-based; conditions: A-431; summary of the method: as §2
# [7] = molecular target: Receptor tyrosine-protein kinase erbB-2 (Homo sapiens, UniProt P04626); experiment: Inhibition of human erbB-2 receptor tyrosine kinase
# [8] = molecular target: Platelet-derived growth factor receptor beta (Homo sapiens) (UniProt P09619); experiment: Inhibition of human Platelet-derived growth factor receptor at 50 uM (no effect)
# [9] = molecular target: T1, Epidermal growth factor receptor; experiment: Half life for inactivation of erbB-1 receptor; summary of the method: as §2
# [10] = molecular target: T1, Epidermal growth factor receptor; experiment: Saturation rate constant for complex formation with human erbB-1 receptor; summary of the method: as §2
# [11] = molecular target: T1, Epidermal growth factor receptor; experiment: as §1; type: cell-based, A-431; summary of the method: as §2
# [12] = molecular target: T1, Epidermal growth factor receptor; experiment: Inhibition of erbB-1 receptor tyrosine kinase from A431 human epidermoid carcinoma cells; type: cell-based, A-431
# Summary of the method: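 Full-length erbB-1 purified from A431 cell lysate by anti-EGF-receptor antibody affinity resin and eluted with EGF. Run at 25 °C for 10 min, stopped with TCA, precipitate counted by scintillation.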
# Receptor tyrosine-protein kinase erbB-2, sequence (P04626 whole entry): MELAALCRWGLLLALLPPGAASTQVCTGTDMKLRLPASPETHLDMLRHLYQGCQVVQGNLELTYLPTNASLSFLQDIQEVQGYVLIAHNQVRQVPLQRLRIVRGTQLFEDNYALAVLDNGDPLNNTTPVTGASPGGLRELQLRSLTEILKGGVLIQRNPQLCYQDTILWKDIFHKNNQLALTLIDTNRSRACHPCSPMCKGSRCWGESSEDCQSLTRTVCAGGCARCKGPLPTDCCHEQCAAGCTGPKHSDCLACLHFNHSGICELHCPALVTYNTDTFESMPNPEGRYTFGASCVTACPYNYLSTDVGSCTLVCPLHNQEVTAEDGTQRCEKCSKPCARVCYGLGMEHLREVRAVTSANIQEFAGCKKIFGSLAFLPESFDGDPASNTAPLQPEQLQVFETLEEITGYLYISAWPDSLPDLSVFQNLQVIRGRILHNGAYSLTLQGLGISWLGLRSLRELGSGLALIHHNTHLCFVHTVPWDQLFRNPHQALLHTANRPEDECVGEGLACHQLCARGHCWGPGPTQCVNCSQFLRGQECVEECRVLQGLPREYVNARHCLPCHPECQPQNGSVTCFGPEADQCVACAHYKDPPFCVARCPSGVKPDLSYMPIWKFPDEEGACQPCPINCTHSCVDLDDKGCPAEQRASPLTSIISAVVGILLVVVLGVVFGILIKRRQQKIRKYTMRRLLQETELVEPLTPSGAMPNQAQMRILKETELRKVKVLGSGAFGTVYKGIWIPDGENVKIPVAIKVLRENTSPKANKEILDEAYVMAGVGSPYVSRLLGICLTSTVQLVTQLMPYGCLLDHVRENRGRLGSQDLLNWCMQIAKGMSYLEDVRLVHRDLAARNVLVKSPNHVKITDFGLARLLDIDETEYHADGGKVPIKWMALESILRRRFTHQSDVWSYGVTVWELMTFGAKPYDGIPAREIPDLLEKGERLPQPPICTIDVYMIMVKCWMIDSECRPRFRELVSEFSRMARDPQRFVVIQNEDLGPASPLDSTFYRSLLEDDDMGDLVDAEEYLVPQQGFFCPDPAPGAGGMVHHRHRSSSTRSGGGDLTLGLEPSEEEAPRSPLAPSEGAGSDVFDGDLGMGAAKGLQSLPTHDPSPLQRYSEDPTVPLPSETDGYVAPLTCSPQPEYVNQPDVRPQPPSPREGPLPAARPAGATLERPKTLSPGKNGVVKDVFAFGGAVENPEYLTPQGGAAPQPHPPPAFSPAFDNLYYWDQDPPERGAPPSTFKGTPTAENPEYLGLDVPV
# Fibroblast growth factor receptor (Homo sapiens), sequence (P11362 whole entry, looked up): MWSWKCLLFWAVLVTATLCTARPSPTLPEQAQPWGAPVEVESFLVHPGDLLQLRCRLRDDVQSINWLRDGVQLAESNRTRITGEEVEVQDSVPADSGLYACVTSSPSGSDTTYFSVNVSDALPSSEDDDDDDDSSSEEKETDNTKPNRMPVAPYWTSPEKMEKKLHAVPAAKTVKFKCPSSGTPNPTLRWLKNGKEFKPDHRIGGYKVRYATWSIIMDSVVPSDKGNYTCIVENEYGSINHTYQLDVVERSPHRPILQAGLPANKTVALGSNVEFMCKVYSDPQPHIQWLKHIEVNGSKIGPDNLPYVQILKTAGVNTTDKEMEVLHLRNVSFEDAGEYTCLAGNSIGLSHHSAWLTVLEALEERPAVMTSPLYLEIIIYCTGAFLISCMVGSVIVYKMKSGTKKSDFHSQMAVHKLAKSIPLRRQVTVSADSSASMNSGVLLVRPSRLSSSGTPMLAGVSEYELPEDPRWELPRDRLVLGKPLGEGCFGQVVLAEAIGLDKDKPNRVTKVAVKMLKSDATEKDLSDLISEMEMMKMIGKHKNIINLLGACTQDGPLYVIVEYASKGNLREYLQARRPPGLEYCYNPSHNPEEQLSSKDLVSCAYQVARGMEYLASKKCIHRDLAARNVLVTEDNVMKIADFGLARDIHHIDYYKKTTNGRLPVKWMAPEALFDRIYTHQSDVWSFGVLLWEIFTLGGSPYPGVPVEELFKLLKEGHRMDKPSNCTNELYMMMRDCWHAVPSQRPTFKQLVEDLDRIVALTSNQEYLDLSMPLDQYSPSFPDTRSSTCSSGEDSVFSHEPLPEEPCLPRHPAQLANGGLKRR
# Fibroblast growth factor receptor (Homo sapiens), sequence (P21802 whole entry, looked up): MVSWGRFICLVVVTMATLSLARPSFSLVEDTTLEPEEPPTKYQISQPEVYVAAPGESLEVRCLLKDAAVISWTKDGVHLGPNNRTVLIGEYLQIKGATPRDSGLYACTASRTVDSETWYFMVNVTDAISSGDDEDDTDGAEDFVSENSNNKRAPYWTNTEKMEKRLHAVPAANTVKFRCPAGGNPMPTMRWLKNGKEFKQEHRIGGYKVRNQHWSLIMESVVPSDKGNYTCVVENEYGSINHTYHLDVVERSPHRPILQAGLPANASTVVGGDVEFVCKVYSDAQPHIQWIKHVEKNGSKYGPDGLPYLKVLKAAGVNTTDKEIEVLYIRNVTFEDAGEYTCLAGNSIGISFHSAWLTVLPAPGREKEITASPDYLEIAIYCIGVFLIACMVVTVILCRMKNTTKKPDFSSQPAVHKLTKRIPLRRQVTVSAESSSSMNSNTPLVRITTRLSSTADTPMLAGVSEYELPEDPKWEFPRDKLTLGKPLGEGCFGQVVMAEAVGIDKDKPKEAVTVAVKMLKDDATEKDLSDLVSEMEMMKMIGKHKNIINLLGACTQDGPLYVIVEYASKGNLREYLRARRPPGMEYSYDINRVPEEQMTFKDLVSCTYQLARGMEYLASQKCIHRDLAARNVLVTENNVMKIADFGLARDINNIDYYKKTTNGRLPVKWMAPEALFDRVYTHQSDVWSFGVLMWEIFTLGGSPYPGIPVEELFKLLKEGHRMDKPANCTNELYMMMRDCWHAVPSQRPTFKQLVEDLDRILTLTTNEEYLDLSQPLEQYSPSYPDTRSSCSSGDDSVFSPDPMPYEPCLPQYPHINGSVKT
# Fibroblast growth factor receptor (Homo sapiens), sequence (P22455 whole entry, looked up): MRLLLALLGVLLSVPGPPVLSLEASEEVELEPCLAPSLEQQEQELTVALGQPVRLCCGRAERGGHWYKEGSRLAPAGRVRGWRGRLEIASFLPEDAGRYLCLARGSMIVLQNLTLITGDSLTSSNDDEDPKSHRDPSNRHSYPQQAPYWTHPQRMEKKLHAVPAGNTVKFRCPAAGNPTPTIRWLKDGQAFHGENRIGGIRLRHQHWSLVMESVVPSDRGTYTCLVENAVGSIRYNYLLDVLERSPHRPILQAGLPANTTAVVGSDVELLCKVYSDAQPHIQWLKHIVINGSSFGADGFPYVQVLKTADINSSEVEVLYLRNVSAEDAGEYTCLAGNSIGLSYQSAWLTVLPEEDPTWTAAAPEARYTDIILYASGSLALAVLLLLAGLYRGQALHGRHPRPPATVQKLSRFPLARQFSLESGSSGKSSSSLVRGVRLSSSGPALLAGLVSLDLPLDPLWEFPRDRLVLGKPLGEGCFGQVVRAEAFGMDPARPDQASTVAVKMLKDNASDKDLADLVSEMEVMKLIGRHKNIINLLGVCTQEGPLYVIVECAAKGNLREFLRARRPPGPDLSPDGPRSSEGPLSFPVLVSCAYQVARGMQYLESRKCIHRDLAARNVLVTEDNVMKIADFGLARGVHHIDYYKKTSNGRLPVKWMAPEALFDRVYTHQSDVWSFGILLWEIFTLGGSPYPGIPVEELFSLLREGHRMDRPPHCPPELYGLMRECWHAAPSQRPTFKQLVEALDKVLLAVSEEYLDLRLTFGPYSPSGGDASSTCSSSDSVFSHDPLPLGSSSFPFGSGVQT
# Fibroblast growth factor receptor (Homo sapiens), sequence (P22607 whole entry, looked up): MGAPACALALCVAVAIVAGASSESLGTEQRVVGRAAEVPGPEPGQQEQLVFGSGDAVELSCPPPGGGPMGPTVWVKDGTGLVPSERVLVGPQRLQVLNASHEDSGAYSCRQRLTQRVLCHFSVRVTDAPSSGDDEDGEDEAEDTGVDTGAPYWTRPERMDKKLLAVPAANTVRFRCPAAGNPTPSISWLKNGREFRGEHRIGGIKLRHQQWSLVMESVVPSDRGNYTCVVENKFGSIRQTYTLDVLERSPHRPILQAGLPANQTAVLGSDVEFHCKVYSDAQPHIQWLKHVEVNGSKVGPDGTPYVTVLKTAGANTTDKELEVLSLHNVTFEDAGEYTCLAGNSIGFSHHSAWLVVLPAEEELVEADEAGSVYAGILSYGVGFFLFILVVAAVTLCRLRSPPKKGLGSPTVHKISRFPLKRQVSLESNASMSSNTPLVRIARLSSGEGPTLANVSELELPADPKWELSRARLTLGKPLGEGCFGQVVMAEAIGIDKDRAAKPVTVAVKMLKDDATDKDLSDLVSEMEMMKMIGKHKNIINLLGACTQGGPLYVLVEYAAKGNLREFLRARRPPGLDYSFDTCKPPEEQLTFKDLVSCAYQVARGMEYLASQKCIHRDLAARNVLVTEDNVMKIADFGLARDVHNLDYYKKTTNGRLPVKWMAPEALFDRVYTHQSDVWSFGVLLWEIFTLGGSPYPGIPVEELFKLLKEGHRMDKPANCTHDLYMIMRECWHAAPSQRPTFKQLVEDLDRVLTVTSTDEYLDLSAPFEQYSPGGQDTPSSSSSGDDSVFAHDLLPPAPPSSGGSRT
SMILES,Kd [1],Concentration [2],Concentration [3],inhibition [4],kmax [5],kmax/KS [6],IC50 [7],Concentration [8],T1/2 [9],KS [10],Kd [11],IC50 [12]
Nc1ncnc2c1ncn2[C@@H]1O[C@H](COP(=O)(O)OP(=O)(O)OP(=O)(O)O)[C@@H](O)[C@H]1O [ADENOSINE TRIPHOSPHATE],10 µM,–,–,–,–,–,–,–,–,–,–,–
Nc1ncnc2c1ncn2[C@@H]1O[C@H](CO)[C@@H](O)[C@H]1S,–,50 µM,50 µM,70%,0.0023 s⁻¹,2000 M⁻¹ s⁻¹,45 µM,50 µM,5 min,1 µM,1 µM,–
Nc1ncnc2c1ncn2[C@@H]1O[C@H](COP(=O)(O)OP(=O)(O)O)[C@@H](O)[C@H]1O [ADENOSINE DIPHOSPHATE],10 µM,–,–,–,–,–,–,–,–,–,–,–
Nc1ncnc2c1ncn2[C@@H]1O[C@H](CO)[C@@H](O)[C@H]1O [ADENOSINE],35 µM,50 µM,50 µM,–,–,–,~1600 µM,50 µM,–,–,–,195 µM
